SMILES strings stand for the structures. Values joined by “and” are separate entries in the source; they are usually repeats but may differ in a detail not shown here. Equal entries are not always repeated. Among all 330,000 compounds or so, about 1,100 (0.33%) were called active. The full list was thinned out, with actives kept by preference. Unmarked numbers belong to inactive results.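 How the source made its calls: active means mean inhibition over replicate wells above about 20% (limit read from the data); inactive means the rest.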

Consider 92 compounds from PubChem BioAssay AID588478 (ICCB-Longwood Screening Facility, Harvard Medical School, 2011).

Ubiquitin carboxyl-terminal hydrolase isozyme L5 (Homo sapiens), sequence (Q9Y5K5 whole entry, looked up): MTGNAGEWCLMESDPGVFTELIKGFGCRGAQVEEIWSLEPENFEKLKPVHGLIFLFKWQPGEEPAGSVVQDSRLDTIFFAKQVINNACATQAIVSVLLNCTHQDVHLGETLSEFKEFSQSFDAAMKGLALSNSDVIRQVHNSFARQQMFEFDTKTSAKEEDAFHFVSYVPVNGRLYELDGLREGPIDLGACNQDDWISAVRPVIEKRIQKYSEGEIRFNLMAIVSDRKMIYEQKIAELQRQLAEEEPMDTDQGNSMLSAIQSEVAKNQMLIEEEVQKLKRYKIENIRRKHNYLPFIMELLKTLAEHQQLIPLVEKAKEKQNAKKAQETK

For this test, the target named is Ubiquitin carboxyl-terminal hydrolase isozyme L5 (Homo sapiens) (UniProt Q9Y5K5). The test can be described thus: inhibitors of human UCH37 deubiquitinase, primary screen, biochemical, Ub-AMC cleavage, fluorescence (AID 588478).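 Further: 0% = compound-free wells with enzyme and 100% = wells lacking proteasome.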 The conditions noted are these: purified proteasome/UCH37, Ub-AMC cleavage fluorescence; hits give high values; concentration not given here. An outline of the steps: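 Material: Human UCH37 enzyme supplied as purified proteasome complex | Schedule: 30 min compound-proteasome preincubation then 25 min substrate reaction, room temperature | Detection: AMC fluorescence from Ub-AMC cleavage, excitation 355 nm, emission 460 nm | Benchmarks: Wells without proteasome as full block, compound-free enzyme plus substrate as uninhibited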
Take `CCOC(=O)c1c(N=CC2=C(O)CC(C)(C)CC2=O)sc(C)c1C`: the inhibition was -1.87%.
With `CCOC(=O)N1CCN(C(=O)Cc2ccc(-n3c(=S)[nH]c4ccccc4c3=O)cc2)CC1` the figure was 2.68%; with `O=C(NC1CCCC1)C(c1ccc(N2CCOCC2)cc1)N(C(=O)c1ccco1)c1ccccc1F` (configuration not stated), 38.4% (active); with `COc1ccccc1Oc1ccc(N/C=C2/CCCC2=O)cc1`, 3.61%.
Turning to `Cc1cc(N2C(=O)C(=O)/C(=C(/O)c3ccc(Cl)cc3)C2c2cccc(Br)c2)no1` (configuration not stated), the inhibition was 6.56%.
In the case of `CCOC(=O)CNC(=O)N1c2ccccc2Sc2ccccc21` it was 5.96%; in that of `CCCOc1ccc(-c2c(C(=O)NN=Cc3ccccc3)nnn2-c2nonc2N)cc1`, 5.85%; in that of `C(=NNc1nc(N2CCOCC2)nc(N2CCOCC2)n1)c1cccnc1`, 2.78%.
In the case of `CN(C)c1nc(NN=Cc2c[nH]c3ccccc23)nc(N2CCOCC2)n1` it was 5.58%.
In the case of `Cc1oc(N=Cc2cccc([N+](=O)[O-])c2)c(C#N)c1C` it was 4.11%.
In the case of `COc1ccc(C(=O)NCC(=O)NN=Cc2cn[nH]c2-c2ccccc2)cc1`, the inhibition was 1.68%.
With `O=C(NN=Cc1sc(N2CCCCC2)nc1-c1cccs1)C1CC1` the figure was -4.87%; with `Cc1ccccc1OCC(=O)NN=C1CCOc2c(C)cccc21`, -0.822%.
In the case of `CCOC(=O)c1cccc(NC(=O)c2ccc(F)cc2F)c1` it was 24.8% (active); in that of `O=C1c2ccccc2NC(c2ccco2)N1N=Cc1ccco1` (configuration not stated), -3.31%; in that of `N#Cc1ccc(OCC(=O)NN=C2CC(c3ccccc3)Oc3ccccc32)cc1` (configuration not stated), 6.87%.
With `CON=C(C(=O)N[C@@H]1C(=O)N2C(C(=O)O)=C(COC(C)=O)CS[C@H]12)c1csc(N)n1` the figure was 2.25% and 5.96%; with `N#Cc1c2c(c(-c3ccccc3)[nH]c1=O)CCCC2`, -49.7%; with `CCOC(=O)C1=C(C)N=c2sc(=Cc3ccncc3)c(=O)n2C1c1ccc2c(c1)OCO2` (configuration not stated), -0.871%.
For the compound `Cc1cc(C=NO)c(C)n1-c1ccccc1`, the inhibition was -2.23%.
In the case of `CC(CC(C)(C)c1ccccc1)=NNS(=O)(=O)c1ccccc1` it was 3.32%; in that of `CCOC(=O)N1CCN(C(=O)CNC(=O)Cc2ccc(Cl)cc2)CC1`, 33.3% (active); in that of `O=C(NC1CCCC1)C(c1ccco1)N(C(=O)c1ccco1)c1ccc(F)cc1` (configuration not stated), 1.87%.
Take `S=c1[nH]nc(-c2cccc(Cl)c2)n1N=Cc1ccc(-c2ccccc2Br)o1`: the inhibition was 8%.
With `CC(C)N(C(=O)CSc1nc(COc2ccccc2)nc2ccccc12)C(C)C` the figure was 2.03%; with `COC(=O)c1ccc(C=NOCC(=O)NC2CCCCCCC2)cc1`, 0.759%.
On to `CCS(=O)(=O)C1=NSC2=NC(=O)/C(=C\c3cc(C)n(-c4cccc(OC)c4)c3C)C(=N)N21`, for which the inhibition is -8.8%.
In the case of `Oc1ccc(C=NNC2=NCCCCC2)c(O)c1`, the inhibition is -24.8%.
As for `Cc1nnsc1C(=O)NN=Cc1ccccc1Cl`, the inhibition is 2.87%.
With `CNC(=O)C(C#N)=c1sc(=CC(=O)OC)c(=O)n1-c1ccccc1` the figure was 3.97%; with `Cc1nnc(SCC(=O)N(C(C)C)C(C)C)nc1C`, 32.8% (active); with `CC(=NNC(=O)c1cccs1)c1ccc(NC(=O)COc2ccc(Cl)cc2)cc1`, -42%.
On to `COc1ccccc1N1CCN(N=C/C=C\c2ccccc2[N+](=O)[O-])CC1`, for which the inhibition was 7.46%.
`Cc1onc(C(=O)NN)c1C(=O)N1CCN(C(c2ccccc2)c2ccccc2)CC1`: the inhibition is 1.47%.
In the case of `CC(CC(=O)NCCc1ccccc1)=NNC(=O)COc1ccc(Br)cc1` it was 3.08%; in that of `N#C/C(=C\c1ccc(N2CCOCC2)o1)C(=O)N1CCOCC1`, 15.4%.
In the case of `CC(C)(C)c1cc(=O)n2c(nc3ccccc32)[nH]1` it was -27.1%.
`O=C(NC(Cc1c[nH]c2ccccc12)C(=O)NN=Cc1ccc(Br)cc1)c1cccs1` (configuration not stated): the inhibition is 0.851%.
As to `Cc1cnc(NC(=O)C2CCCC2)s1`, the inhibition is 31% (active).
On to `N#CC(=C(O)CCl)c1nnc2n1CCCCC2`, for which the inhibition was 31.4% (active).
`Cc1cc(C)n(C(=O)C(C#N)=NNc2cc(Cl)cc(Cl)c2)n1`: the inhibition is 7.62%.
With `COC(=O)c1nn(-c2ccccc2)c(Sc2ccc(Cl)cc2)c1C=NO` the figure was -1.82%; with `O=C(O)c1cc(C(=O)O)cc(-c2ccc(C=c3sc4nc5ccccc5n4c3=O)o2)c1`, 22.2% (active); with `CC(C)(C)c1ccc(OCc2ccc(C(=O)NN=C3CC4CC=CC34)cc2)cc1` (configuration not stated), 2.62%.
In the case of `CCC(=O)Nc1ccc(C(=O)N2CCN(C(=O)c3ccco3)CC2)cc1` it was 31.4% (active).
`Cn1c(=O)n(C)c2cc(C=Nn3cnnc3)ccc21`: the inhibition is -35.7%.
As for `CCOc1ccc(C=NNC(=O)CN2CCCCC2)cc1OCC`, the inhibition is 4.23%.
For `Cc1[nH]c2ccccc2c1/C=C(/C#N)C(=O)NC(C)C`, the inhibition is 11.3%.
In the case of `CCNC(=S)N=C(N)Nc1nc(C)c2cc(C)ccc2n1` it was 6.4%.
With `Cc1nc(NC(=O)C2CCCCC2)sc1C` the figure was 1.92%; with `CCN(CC)C(=O)N(CC)Cc1ccccc1`, -0.131%; with `COCc1c(C)cc(C)c(C=NO)c1C`, 3.47%.
For the compound `CC(CC(=O)Nc1ccc(Cl)cc1Cl)=NNC(=O)c1ccncc1`, the inhibition was 0.597%.
For `COc1cc(NS(=O)(=O)c2ccc(NC(=O)c3ccc([N+](=O)[O-])cc3)cc2)ncn1`, the inhibition was 4.65%.
With `COc1cc(C=Nn2c(C)nc3ccccc3c2=O)ccc1O` the figure was 12.2%; with `CCOC(=O)c1c(C)nc(-c2ccccc2)nc1NC(=O)C(C)C`, 2.52%; with `C#CCOCCOCCOCCNc1nc(N2CCN(C(=O)[C@H](C(C)C)n3cc(CCO)nn3)CC2)nc(N2CCN(C(=O)[C@H]([C@@H](C)CC)n3cc(CCCN=C(N)N)nn3)CC2)n1`, 34.8% (active).
`COc1ccc(C2/C(=C(/O)c3ccccc3)C(=O)C(=O)N2c2ncccn2)cc1OC` (configuration not stated): the inhibition was 7.11%.
With `O=C1c2ccccc2-c2ncnc3c(N4CCOCC4)cc(N4CCOCC4)c1c23`, the inhibition was 17.7%.
As for `CN(C)C=Nc1sc2c(c1C#N)CCC2`, the inhibition is 9.38%.
`O=C(N[C@@H](Cc1ccccc1)C(=O)OCc1ccccc1)c1nc[nH]c1C(=O)NC1CCNCC1`: the inhibition was -1.66%.
For `CC(=NNC(=S)NC(C)C)c1ccc(Cl)s1`, the inhibition was 8.08%.
In the case of `Cc1cc(C)c(COc2ccc(C=Nn3c(C)n[nH]c3=S)cc2)c(C)c1` it was 2.64%; in that of `O=c1[nH]n2c(=O)c3c([nH]c2c1N=Nc1ccccc1)CCC3`, 22.1% (active).
With `O=C1c2ccccc2NC(c2ccc(-c3cccc(Cl)c3)o2)N1O` (configuration not stated) the figure was -14.2%.
As to `c1coc(-c2nc3nc4ccccc4n3nc2-c2ccco2)c1`, the inhibition was 25.1% (active).
With `COc1ccc(C(C)=NNc2ccc(C(=O)O)cc2)cc1OC` the figure was 12.1%; with `Cc1ccc(N2C(=O)CC(Sc3ncn[nH]3)C2=O)cc1` (configuration not stated), 5.88%; with `Cc1ccc(S(=O)(=O)N=C2C=C(Sc3ncn[nH]3)C(=O)c3ccccc32)cc1`, 63.7% (active).
As for `COc1ccc(S(=O)(=O)/N=C2\C=C(NS(=O)(=O)c3ccccc3)C(=O)c3ccccc32)cc1`, the inhibition is 39.6% (active).
With `COc1ccc(C(=O)OCC(=O)Nc2ccc3[nH]c(=O)[nH]c3c2)c(OC)c1OC` the figure was 0.187%.
Turning to `O=C(N[C@@H](Cc1ccccc1)C(=O)OCc1ccccc1)c1nc[nH]c1C(=O)N[C@@H](Cc1ccccc1)C(=O)OCc1ccccc1`, the inhibition was 31.8% (active).
In the case of `O=c1c(=Cc2ccco2)sc2nc(-c3ccccc3Br)nn12` it was 4.51%; in that of `C=CCn1c(=C(C#N)c2nnc3n2CCCCC3)sc(=Cc2ccc(Cl)cc2)c1=O`, 8.49%; in that of `CC(C)NC(=O)CC(=O)NN=Cc1ccccc1F`, 4.78%.
Regarding `CN(CC(=O)Nc1ccc(F)cc1)C(=O)c1ccc(-c2ccc(Cl)cc2)o1`, the inhibition was -0.892%.
With `Nc1nnnn1CC(=O)NN=Cc1cc([N+](=O)[O-])ccc1Cl` the figure was 4.32%.
With `COc1ccc(CCNC(=O)C2CCN(c3nn4c(=O)cc(C)nc4s3)CC2)cc1OC` the figure was 27.9% (active).
In the case of `Oc1ccc(C=NNc2cccc3cccnc23)c(O)c1` it was 1.33%.
For the compound `O=[N+]([O-])c1cc(S(=O)(=O)N2CCCC2)ccc1NN=Cc1cccnc1`, the inhibition was 3.11%.
For the compound `Cn1nnnc1SCC(=O)N1CCN(C(c2ccccc2)c2ccccc2)CC1`, the inhibition was 2.55%.
In the case of `O=C(CNC(=O)c1cccc(Cl)c1)NN=Cc1cccnc1` it was 3.41%; in that of `COC1(C2=NCCN2)COc2ccccc2O1` (configuration not stated), 22.9% (active); in that of `CCN1/C(=C\c2ccc3ccccc3[n+]2CC)Sc2cc(C)ccc21`, 4.94%.
On to `Cc1cccc(C=NNC(=O)Cn2nccc2C)n1`, for which the inhibition is -0.386%.
Regarding `CC(CC(=O)Nc1cc(C)ccn1)=NNC(=O)c1cccc(C)c1O`, the inhibition was -6.85%.
Regarding `CC(C)(C)NN=Cc1cc(Cl)cc([N+](=O)[O-])c1O`, the inhibition is 6.29%.
On to `CC1CCCN(C(=O)c2ccc3c(c2)C(=O)N(CCC2=CCCCC2)C3=O)C1` (configuration not stated), for which the inhibition is 39.5% (active).
In the case of `O=C(CN1C(=O)c2ccccc2S1(=O)=O)NC1CCCCC1` it was 0.614%; in that of `CCC(=O)/C=C1\Sc2ccccc2N1CC`, 23.7% (active); in that of `C=C1CC(C(=O)NN=Cc2ccccc2)C1`, 1.24%.
In the case of `Cc1ccc(S(=O)(=O)/N=S(\C)C(C)C)cc1` (configuration not stated) it was 0.621%.

In general, inhibition refers to the change of the read-out against control, counted positive when it falls.
